System: MS2 coat protein
Test: apparent Kd, MS2 coat protein; higher = weaker binding; RNA-MaP array; FMN 200 µM where present
How it was run: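 On Illumina sequencing-chip clusters, designs were transcribed by stalled E. coli RNA polymerase and titrated with SNAP-549-labelled MS2 coat protein (0.7 or 1.5 nM, doubling to 3 µM), without and then with constant ligand, in 100 mM Tris-HCl pH 7.5, 80 mM KCl, 4 mM MgCl2, BSA, DTT, yeast tRNA and Tween-20. Apparent Kd is the median of filtered per-cluster curve fits to green signal normalised to red-channel RNA signal and control-cluster median Fmax.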

[1] = designed as: ON switch for flavin mononucleotide, no ligand
[2] = ligand present: flavin mononucleotide, designed as: ON switch for flavin mononucleotide
[3] = designed as: OFF switch for flavin mononucleotide, no ligand
[4] = ligand present: flavin mononucleotide, designed as: OFF switch for flavin mononucleotide

UUUACAUGAGGAUCACCCAUGUCUUGAAAGAUUAGUUUUGGUGAGGAUAUACAUGAUAAAGAAUUGUAGAAGGCACUGGGUACA
apparent Kd [1]: 258 nM
apparent Kd [2]: 124 nM

GUCAGCUCGUGAGGAUAUACAACACUGCUACGGCAGUGUAUUAAGAUCACAUGAGGAUCACCCAUGUAGAAGGCACGAGCUGAU
apparent Kd [3]: 14 nM
apparent Kd [4]: 242 nM

CCAUUUCUGUAAGGAUAUAUAAACAUGACGAUACAUGAGGAUCACCCAUGUGUAGAAGGUACAAAUACAUAUAAUACAAUGCUC
apparent Kd [3]: 13.1 nM
apparent Kd [4]: 11.7 nM

AGUCGGAGCAGAGGAUAUACAUGAGGAUCACCCAUGUAAUUAAGUGAAGCCUGGAAACAGGCAAUGUAGAAGGCUGCUCCGACA
apparent Kd [3]: 9.44 nM
apparent Kd [4]: 51.7 nM

GGUCUGAUAUGAGGAUAUGCUCAGGAAUACUGAGCAGAAGGCAUGUGAAUACAUGAGGAUCACCCAUGUGAUCAAUACAGACCA
apparent Kd [1]: 140 nM
apparent Kd [2]: 26 nM

UUACUAUUGCAGAAGGCUCAAUAAUAUAUAAAGGGAGGAUAUGCAACAUGAGGAUCACCCAUGUUUCACCCAUAUGAGGAUCAC
apparent Kd [3]: 9.51 nM
apparent Kd [4]: 13 nM

AACCUACAUGAGGAUCACCCAUGUAUCUGAGGCACAGGAUAUCGACAGGCAAGACACCUGCGAGAAGGGUGACCUC
apparent Kd [1]: 94 nM
apparent Kd [2]: 39.9 nM

AAAUGCAUAAAGGACACAUGAGGAUCACCCAUGUUUCUGUUCAAGGAUAUGAGGUGAAUGAUCCGUCAGAAGGUGAACUUGCUU
apparent Kd [1]: 180 nM
apparent Kd [2]: 400 nM

ACAUGAGGAUCACCCAUGUUCACAUAGGAUAUUGAUUAUAUUGGUUUUUGAAUAGUAAUUAACCUCAAGAAGGAUGCCUGAUCU
apparent Kd [1]: 11.6 nM
apparent Kd [2]: 9.34 nM

AAUUAGGUCACAGGAUAUACAACUUCCAUUGCUGUAGAAGGGUGUCACAUACUUAGCUGACAUGAGGAUCACCCAUGUAUCCAC
apparent Kd [1]: 243 nM
apparent Kd [2]: 95.2 nM

ACUUCACAUGAGGAUCACCCAUGUCAGGCCGGACUAGGAUAUUAUCAUGCAGCGUAACAGUGAGAAGGAGUUGGAU
apparent Kd [1]: 91.2 nM
apparent Kd [2]: 89.3 nM

AAAAGCAGAGGAUAUACAUAAUUAUGACGAAAGUCAUAAAAACAUGAGGAUCACCCAUGUAGAAGGCUGCAAAA
apparent Kd [3]: 24.4 nM
apparent Kd [4]: 34.1 nM

AUGGUUGUCGUAGGAUAUGUAGGAUAUUCCUACAUGAGGAUCACCCAUGUUCGCAUGGAAGAAGGACAGAAGGACGAUAACCAC
apparent Kd [1]: 1310 nM
apparent Kd [2]: 8.46 nM

AAUUCACAUGAGGAUCACCCAUGUCAGGAUAUGGUGACGCGGGUUUCGGUGCGUGUUGCCAGAAGGGACGGCUG
apparent Kd [4]: 115 nM

AAAAAGUGAGGAUAUACAUGAGGAUCACCCAUGUGAAAUCGGAAAAAAAACGAAAAAAGUAGAAGGCACAAAAA
apparent Kd [3]: 25.3 nM
apparent Kd [4]: 24.5 nM

AAGAAGUCAGGAUAUCCUGCUCGUCACUUGCGUGAUGAGUAGGAGAAGGGACAUGAGGAUCACCCAUGUAAAGA
apparent Kd [3]: 54.3 nM
apparent Kd [4]: 51.5 nM

GAAGACAUAGUUCAGGAUAUAGGAAUAGUCACAUGAGGAUCACCCAUGUGCAUUUAUAUGCGCACUUAGAAGGGAGGUAGUUAUC
apparent Kd [1]: 36.3 nM
apparent Kd [2]: 41 nM

GGAACAACAUGAGGAUAUCGAUGAGUAUAGAGUCGAGAAGGCAUGUCAUAAGACAUGAGGAUCACCCAUGUAGUUACAAUACCA
apparent Kd [1]: 1010 nM
apparent Kd [2]: 69.2 nM

UGUUACUAGUAAGGAUAUACUUGCAAUAAGCUUGUAGAAGGUACAGUCUUUUGUAUAACAUGUUUACAUGAGGAUCACCCAUGU
apparent Kd [1]: 10.6 nM
apparent Kd [2]: 9.66 nM

UUAAUUAUACAAGGAUAUCUAUUGUUAUGUCGACUUACAUGAGGAUCACCCAUGUUAAUAUAUGAAGAGAAGGUGUAUUUUCAG
apparent Kd [1]: 157 nM
apparent Kd [2]: 90 nM
